The test system of experiment [1] is SF-295. Briefly: Effect on morphology of human SF295 cells assessed as induction of ruffled F-actin at 10 uM after 24 hrs using DAPI staining by multi-photon microscopy. Type of experiment: functional, cell-based. Put shortly: (§1)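 Cells grown on sterile coverslips to 65% confluency, then treated. Then fixed in 3.7% formaldehyde for 15 min, permeabilized in 0.2% Triton X-100 for 4 min, blocked in 1% BSA for 30 min and stained 20 min with phalloidin for F-actin. Mounted in DAPI-containing medium, imaged by multi-photon microscopy. SF-295 kept in RPMI 1640; A549 in F-12; both with 10% FCS.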

Experiment [2] concerns A549. Briefly: Effect on morphology in human A549 cells assessed as induction of ruffled F-actin at 10 uM after 24 hrs using DAPI staining by multi-photon microscopy. Type of experiment: functional, cell-based. The gist of the method: as §1
Experiment [3] relates to SF-295. Briefly: Inhibition of ROCK in human SF295 cells assessed as change in morphology at 10 uM after 24 hrs using DAPI staining by multi-photon microscopy. It is filed as cell-based. Put shortly: as §1
Experiment [4] deals with SF-539. Description: Cytotoxicity against human SF539 cells after 44 hrs by MTT assay. It is filed as functional. Particulars: SF-539, 44 h. For orientation: Tetrazolium dyes change colour on reduction, which living cells bring about.
Experiment [5] has as its system SF-295. Briefly: Cytotoxicity against human SF295 cells after 44 hrs by MTT assay. It is filed as functional, cell-based. To be noted: SF-295, 44 h. Put shortly:
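SF-295 glioblastoma cells grown in RPMI 1640 with 10% fetal calf serum and pen-strep at 37 °C, 5% CO2. Plated in 24-well plates and dosed at 65% confluency. Thiazolyl blue tetrazolium added 44 h after treatment. At 48 h, HCl/Triton X-100/isopropanol solubiliser added, then overnight at 37 °C with gentle agitation. Absorbance read at 540 nm, 630 nm reference.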

The subject of experiment [6] is SNB-75. Description: Cytotoxicity against human SNB75 cells after 44 hrs by MTT assay. Type of experiment: functional. Particulars: SNB-75, 44 h.
Experiment [7] concerns SF-295. Description: Effect on cytosolic localization in human SF295 cells assessed as increase in fluorescence intensity at 100 nM by fluorescence microscopy. Type of experiment: functional, cell-based. Put shortly:
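SF-295 cells on sterile coverslips at 65% confluency, treated for varied intervals across a concentration range. Washed three times in complete medium to remove compound, mounted right away, and live compound fluorescence imaged by multi-photon microscopy against untreated-cell autofluorescence.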

Experiment [8] deals with A549. Briefly: Effect on morphology of human A549 cells at 500 nM after 24 hrs using DAPI staining by multi-photon microscopy. It is filed as functional, cell-based. The gist of the method: as §1
In experiment [9] the test system is SF-295. Description: Effect on morphology of human SF295 cells at 500 nM after 48 hrs using DAPI staining by multi-photon microscopy. Type of experiment: functional, cell-based. The gist of the method: as §1
Experiment [10] concerns A549. Description: Cytotoxicity against human A549 cells after 44 hrs by MTT assay. It is filed as functional, cell-based. Put shortly:
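A549 cells in F-12 medium with 10% fetal calf serum and pen-strep, 37 °C, 5% CO2, treated in 24-well plates at 65% confluency. MTT added 44 h after treatment; at 48 h, solubilizer (HCl, Triton X-100, isopropanol) added, overnight at 37 °C with gentle agitation. Absorbance read at 540 nm with 630 nm reference.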

Experiment [11] has as its system SF-295. Description: Effect on morphology of human SF295 cells at 500 nM after 24 hrs using DAPI staining by multi-photon microscopy. Type of experiment: functional, cell-based. The gist of the method:
as §1

Experiment [12] concerns A549. Description: Effect on morphology of human A549 cells at 500 nM after 48 hrs using DAPI staining by multi-photon microscopy. Type of experiment: functional, cell-based. Put shortly:
as §1

In general, GI50 refers to the concentration at which growth is held to half of that of the control. A low value points to greater sensitivity of the cells. As usually defined, the pIC50 is the negative decadic logarithm of the IC50, by convention in mol/L. Low values mean a high IC50, high ones a low IC50.

pIC50: −log10 of the molar value. Active and inactive are the calls of the source. The rule behind the calls is not given here.

As for `C[C@@H](N)[C@H]1CC[C@H](C(=O)Nc2ccncc2)CC1`, the outcome in [1] and in [2] was Active.

Turning to `COc1cc(/C=C/c2cc(O)c(C/C=C(\C)CCC=C(C)C)c(O)c2)cc2c1O[C@]1(C)CC[C@@H](O)C(C)(C)[C@H]1C2`, the outcome in experiment [3] was Active.

With `CC(C)=CCC/C(C)=C/Cc1c(O)cc(/C=C/c2cc(O)c3c(c2)C[C@@H]2C(C)(C)[C@H](O)[C@H](O)C[C@@]2(C)O3)cc1O` [SCHWEINFURTHIN A], the GI50 in experiment [4] came out at 10 nM; in experiment [5], 11 nM; in experiment [6], 15 nM.

Consider `COc1cc(/C=C/c2cc(O)c(/C=C/c3cccc(O)c3)c(O)c2)cc2c1O[C@]1(C)CC[C@@H](O)C(C)(C)[C@H]1C2`, for which the result in experiment [7], in [9], in [10] and in experiment [3] was Active. For the same molecule, the result in experiment [8], in experiment [11] and in [12] was inactive. The same molecule gave a negative-log IC50 (pIC50) in experiment [5] of 6.10.

(Values after ChEMBL document CHEMBL1152945, “Synthesis and biological activity of a fluorescent schweinfurthin analogue” (Bioorg Med Chem, 2009).)
